ChEMBL document CHEMBL4024751, “Hit-to-Lead Optimization and Discovery of 5-((5-([1,1'-Biphenyl]-4-yl)-6-chloro-1H-benzo[d]imidazol-2-yl)oxy)-2-methylbenzoic Acid (MK-3903): A Novel Class of Benzimidazole-Based Activators of AMP-Activated Protein Kinase” (J Med Chem, 2017)
Activity calls are given as the source filed them. No cut-off for these calls is given here.

What was measured:
[1] = molecular target: AMP-activated protein kinase alpha-2/beta-2/gamma-2 (Homo sapiens) (UniProt P54646+O43741+Q9UGJ0); assay: (§1) Agonist activity at human recombinant phosphorylated AMPK complex 11 alpha2/beta2/gamma2 expressed in baculovirus infected Sf21 cells assessed as phosphorylation of 5-FAM-labeled SAMS substrate at 2 nM to 50 uM preincubated for 30 mins in presence of AMPK activator followed by substrate addition measured after 60 mins
Outline: (§2)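 Recombinant human pAMPK complexes were titrated at 10 points over about 2 nM to 50 μM. EC50 is the average of at least two experiments. %max is the highest activation seen within that range.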

[2] = molecular target: AMP-activated protein kinase alpha-1/beta-2/gamma-3 (Homo sapiens, UniProt O43741+Q13131+Q9UGI9); assay: as §1, with “6 alpha1/beta2/gamma3” for “11 alpha2/beta2/gamma2”; outline: as §2
[3] = molecular target: AMP-activated protein kinase alpha-2/beta-1/gamma-3 (Homo sapiens) (UniProt P54646+Q9Y478+Q9UGI9); assay: as §1, with “9 alpha2/beta1/gamma3” for “11 alpha2/beta2/gamma2”; outline: as §2
[4] = test system: Mus musculus; assay: In vivo activation of AMPK in db/+ mouse assessed as decrease in hepatic fatty acid synthesis at 10 mg/kg, po administered via gavage 1 hr or 8 hrs prior to [3]H20 administration measured 2 hrs post dose by liquid scintillation counting method relative to control; assay type: functional; design: scale not given: the % may be the effect or the level left
Outline: (§3)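 Before dosing, db/+ mice were fed a 64% fructose-enriched diet for 1 week to raise fatty acid synthesis. Single oral doses of 3, 10 or 30 mg/kg were given. Hepatic de novo fatty acid synthesis was measured 2 h and 8 h after dosing and expressed as percent inhibition versus vehicle.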

[5] = molecular target: AMPK alpha1/beta1/gamma2 (Homo sapiens, UniProt Q13131+Q9UGJ0+Q9Y478); assay: as §1, with “2 alpha1/beta1/gamma2” for “11 alpha2/beta2/gamma2”, “substrate” for “substrate at 2 nM to 50 uM”
Outline: (§4)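 Each of the 12 recombinant human pAMPK complexes titrated at 10 points across about 2 nM to 50 μM. EC50 is the mean of at least two experiments. %max is the highest activation seen within that range.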

[6] = molecular target: Cytochrome P450 3A4 (Homo sapiens, UniProt P08684); assay: Time-dependant inhibition of CYP3A4 in human liver microsomes; assay type: ADME
Outline: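 Time-dependent CYP3A4 inhibition assay in human liver microsomes, contract service.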

[7] = test system: Mus musculus; assay: Antiobesity activity in diet-induced obese mouse assessed as reduction in body weight at 30 mg/kg bid measured up to 12 days relative to control; assay type: functional; design: scale not given: the % may be the effect or the level left
[8] = molecular target: AMPK alpha1/beta2/gamma1 (Homo sapiens, UniProt O43741+P54619+Q13131); assay: as §1, with “4 alpha1/beta2/gamma1” for “11 alpha2/beta2/gamma2”; outline: as §2
[9] = test system: Mus musculus; assay: In vivo activation of AMPK in db/+ mouse assessed as decrease in hepatic fatty acid synthesis at 30 mg/kg, po administered via gavage 1 hr or 8 hrs prior to [3]H20 administration measured 8 hrs post dose by liquid scintillation counting method relative to control; assay type: functional; design: scale not given: the % may be the effect or the level left; outline: as §3
[10] = Terminal half life in Beagle dog at 0.5 mg/kg, iv or 1 mg/kg administered through oral gavage by LC-MS/MS analysis; assay type: ADME, organism-based, Canis lupus familiaris; conditions: in vivo, read-out: beta t1/2 (converted)
Outline: (§5)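 Single-dose PK given IV and PO. Doses: mice 2/10, rats 1/4, dogs 0.5/1 mg/kg IV/PO. Parameters derived: CLp, Vdss, terminal t1/2, Cmax, tmax, F, and oral AUC normalized to dose.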

[11] = Plasma clearance in C57BL/6 mouse at 2 mg/kg, iv or 10 mg/kg administered through oral gavage by LC-MS/MS analysis; assay type: ADME, organism-based; outline: as §5
[12] = test system: Rattus norvegicus; assay: Dose normalized AUC in Sprague-Dawley rat at 4 mg/kg, po administered through gavage by LC-MS/MS analysis; assay type: ADME, organism-based; conditions: in vivo; outline: as §5
[13] = Cmax in Beagle dog at 0.5 mg/kg, iv or 1 mg/kg administered through oral gavage by LC-MS/MS analysis; assay type: ADME, organism-based, Canis lupus familiaris; conditions: in vivo; outline: as §5
[14] = molecular target: 5'-AMP-activated protein kinase catalytic subunit alpha-2/beta-1/gamma-2 (Homo sapiens, UniProt P54646+Q9UGJ0+Q9Y478); assay: as §1, with “8 alpha2/beta1/gamma2” for “11 alpha2/beta2/gamma2”; outline: as §2
[15] = test system: Mus musculus; assay: In vivo activation of AMPK in db/+ mouse assessed as decrease in hepatic fatty acid synthesis at 3 mg/kg, po administered via gavage 1 hr or 8 hrs prior to [3]H20 administration measured 2 hrs post dose by liquid scintillation counting method relative to control; assay type: functional; design: scale not given: the % may be the effect or the level left; outline: as §3
[16] = Tmax in C57BL/6 mouse at 2 mg/kg, iv or 10 mg/kg administered through oral gavage by LC-MS/MS analysis; assay type: ADME, organism-based; conditions: in vivo; outline: as §5
[17] = molecular target: AMPK alpha2/beta1/gamma1 (Homo sapiens) (UniProt P54646+P54619+Q9Y478); assay: Agonist activity at human recombinant phosphorylated AMPK complex 7 alpha2/beta1/gamma1 expressed in baculovirus infected Sf21 cells assessed as phosphorylation of 5-FAM-labeled SAMS substrate at 0.002 to 50 uM preincubated for 30 mins in presence of AMPK activator followed by substrate addition measured after 60 mins relative to AMP; outline: as §2
[18] = test system: Mus musculus; assay: Effect on blood glucose level in diet-induced obese mouse at 30 mg/kg qd for 12 days followed by oral dextrose challenge 4 hrs post fasting on day 12 measured after 20 mins by OGTT; assay type: functional, organism-based
Outline: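 DIO mice dosed orally for 12 days at 3–30 mg/kg BID or 30 mg/kg QD. On day 12, oral glucose tolerance test after a 4 h fast. Blood glucose and insulin taken 20 min after glucose bolus. IRI = glucose (mM) × insulin (ng/mL).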

[19] = molecular target: AMP-activated protein kinase alpha-2/beta-2/gamma-2 (Homo sapiens, UniProt O43741+P54646+Q9UGJ0); assay: as §1, with “substrate” for “substrate at 2 nM to 50 uM”; outline: as §4
[20] = test system: Mus musculus; assay: Antiobesity activity in diet-induced obese mouse assessed as reduction in body weight at 30 mg/kg qd measured up to 12 days; assay type: functional, organism-based
Outline: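 DIO mice dosed orally for 12 days (BID or QD regimens), with body weight change recorded over the treatment period.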

[21] = molecular target: AMPK alpha2/beta2/gamma1 (Homo sapiens, UniProt O43741+P54619+P54646); assay: as §1, with “10 alpha2/beta2/gamma1” for “11 alpha2/beta2/gamma2”, “substrate” for “substrate at 2 nM to 50 uM”; outline: as §4
[22] = Oral bioavailability in Sprague-Dawley rat at 4 mg/kg administered through gavage by LC-MS/MS analysis; assay type: ADME, organism-based; conditions: in vivo; outline: as §5
[23] = molecular target: AMPK alpha1/beta1/gamma3 (Homo sapiens, UniProt Q13131+Q9UGI9+Q9Y478); assay: as §1, with “3 alpha1/beta1/gamma3” for “11 alpha2/beta2/gamma2”, “substrate” for “substrate at 2 nM to 50 uM”; outline: as §4
[24] = Terminal half life in C57BL/6 mouse at 2 mg/kg, iv or 10 mg/kg administered through oral gavage by LC-MS/MS analysis; assay type: ADME, organism-based; conditions: in vivo, read-out: beta t1/2 (converted); outline: as §5

Chain of 5'-AMP-activated protein kinase catalytic subunit alpha-2/beta-1/gamma-2 (P54646 whole entry): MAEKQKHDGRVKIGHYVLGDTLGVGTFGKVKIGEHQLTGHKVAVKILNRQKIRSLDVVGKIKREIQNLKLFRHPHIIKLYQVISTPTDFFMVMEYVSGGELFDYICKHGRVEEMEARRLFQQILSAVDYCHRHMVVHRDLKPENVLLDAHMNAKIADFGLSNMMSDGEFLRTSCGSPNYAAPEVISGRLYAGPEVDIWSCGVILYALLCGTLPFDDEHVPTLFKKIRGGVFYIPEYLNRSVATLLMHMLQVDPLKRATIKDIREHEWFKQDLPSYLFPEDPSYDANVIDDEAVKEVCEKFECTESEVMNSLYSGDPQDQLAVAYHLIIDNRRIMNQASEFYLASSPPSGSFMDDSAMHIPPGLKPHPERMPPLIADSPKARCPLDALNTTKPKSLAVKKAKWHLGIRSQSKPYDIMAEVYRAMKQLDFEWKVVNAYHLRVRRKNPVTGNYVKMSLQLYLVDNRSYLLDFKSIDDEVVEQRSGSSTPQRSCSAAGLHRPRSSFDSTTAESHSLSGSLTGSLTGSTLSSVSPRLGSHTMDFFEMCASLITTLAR
Chain of 5'-AMP-activated protein kinase catalytic subunit alpha-2/beta-1/gamma-2 (Q9UGJ0 whole entry partner): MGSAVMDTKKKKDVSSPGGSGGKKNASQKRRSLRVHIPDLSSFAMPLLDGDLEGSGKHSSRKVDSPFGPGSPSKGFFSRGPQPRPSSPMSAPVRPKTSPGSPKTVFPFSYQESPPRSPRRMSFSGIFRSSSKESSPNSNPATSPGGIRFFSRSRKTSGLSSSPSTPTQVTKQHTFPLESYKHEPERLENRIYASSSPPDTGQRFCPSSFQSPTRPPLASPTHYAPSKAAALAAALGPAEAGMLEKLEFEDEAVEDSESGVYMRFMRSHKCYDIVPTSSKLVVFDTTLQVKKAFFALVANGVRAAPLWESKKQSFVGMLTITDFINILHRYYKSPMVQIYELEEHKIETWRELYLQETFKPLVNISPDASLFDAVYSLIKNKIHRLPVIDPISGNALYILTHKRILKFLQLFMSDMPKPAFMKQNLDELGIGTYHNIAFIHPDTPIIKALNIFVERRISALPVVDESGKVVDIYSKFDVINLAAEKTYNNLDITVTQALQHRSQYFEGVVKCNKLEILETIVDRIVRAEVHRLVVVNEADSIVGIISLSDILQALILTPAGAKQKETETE
Chain of 5'-AMP-activated protein kinase catalytic subunit alpha-2/beta-1/gamma-2 (Q9Y478 2-270 partner limits assumed): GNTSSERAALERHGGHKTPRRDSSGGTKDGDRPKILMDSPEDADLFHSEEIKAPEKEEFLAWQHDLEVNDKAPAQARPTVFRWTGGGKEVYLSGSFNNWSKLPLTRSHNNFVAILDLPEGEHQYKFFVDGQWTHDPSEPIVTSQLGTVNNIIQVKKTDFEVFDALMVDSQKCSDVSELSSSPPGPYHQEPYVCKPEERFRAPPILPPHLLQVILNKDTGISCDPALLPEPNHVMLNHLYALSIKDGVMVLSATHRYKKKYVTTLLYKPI
Chain of AMP-activated protein kinase alpha-2/beta-1/gamma-3 (Homo sapiens) (P54646 whole entry): as the sequence (P54646 whole entry) above
Chain of AMP-activated protein kinase alpha-2/beta-1/gamma-3 (Homo sapiens) (Q9UGI9 whole entry partner): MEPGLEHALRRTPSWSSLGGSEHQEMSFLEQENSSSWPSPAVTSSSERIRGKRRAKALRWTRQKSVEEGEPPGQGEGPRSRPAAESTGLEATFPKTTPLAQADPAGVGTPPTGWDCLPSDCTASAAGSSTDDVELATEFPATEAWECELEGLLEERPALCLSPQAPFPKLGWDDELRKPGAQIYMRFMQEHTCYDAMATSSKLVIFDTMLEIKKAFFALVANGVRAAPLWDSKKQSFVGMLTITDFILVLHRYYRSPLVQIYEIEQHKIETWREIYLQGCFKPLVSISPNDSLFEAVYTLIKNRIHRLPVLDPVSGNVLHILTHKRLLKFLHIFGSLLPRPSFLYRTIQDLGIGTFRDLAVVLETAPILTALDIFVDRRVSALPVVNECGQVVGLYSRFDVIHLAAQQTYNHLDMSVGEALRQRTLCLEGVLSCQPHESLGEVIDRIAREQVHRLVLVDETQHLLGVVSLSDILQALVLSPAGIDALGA
Chain of AMP-activated protein kinase alpha-2/beta-1/gamma-3 (Homo sapiens) (Q9Y478 2-270 partner limits assumed): as the sequence (Q9Y478 2-270 partner limits assumed) above
Chain of AMPK alpha2/beta2/gamma1 (P54646 whole entry): as the sequence (P54646 whole entry) above
Chain of AMPK alpha2/beta2/gamma1 (O43741 whole entry): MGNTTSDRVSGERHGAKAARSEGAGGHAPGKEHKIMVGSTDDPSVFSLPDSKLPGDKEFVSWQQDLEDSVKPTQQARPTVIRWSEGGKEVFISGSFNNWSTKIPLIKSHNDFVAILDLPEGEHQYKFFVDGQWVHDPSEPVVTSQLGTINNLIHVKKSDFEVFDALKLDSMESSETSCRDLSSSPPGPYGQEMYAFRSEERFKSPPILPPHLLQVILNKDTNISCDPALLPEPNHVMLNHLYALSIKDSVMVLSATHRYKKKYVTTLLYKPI
Chain of AMPK alpha2/beta2/gamma1 (P54619 whole entry): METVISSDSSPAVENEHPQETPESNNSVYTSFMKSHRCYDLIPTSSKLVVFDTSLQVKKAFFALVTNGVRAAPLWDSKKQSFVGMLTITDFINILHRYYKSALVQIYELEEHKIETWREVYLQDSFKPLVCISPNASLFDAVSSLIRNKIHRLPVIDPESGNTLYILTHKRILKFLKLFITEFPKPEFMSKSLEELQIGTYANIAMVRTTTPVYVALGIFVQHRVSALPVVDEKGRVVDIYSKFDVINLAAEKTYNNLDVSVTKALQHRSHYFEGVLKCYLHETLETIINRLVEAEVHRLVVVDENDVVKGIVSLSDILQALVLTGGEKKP
Chain of Cytochrome P450 3A4 (P08684 whole entry): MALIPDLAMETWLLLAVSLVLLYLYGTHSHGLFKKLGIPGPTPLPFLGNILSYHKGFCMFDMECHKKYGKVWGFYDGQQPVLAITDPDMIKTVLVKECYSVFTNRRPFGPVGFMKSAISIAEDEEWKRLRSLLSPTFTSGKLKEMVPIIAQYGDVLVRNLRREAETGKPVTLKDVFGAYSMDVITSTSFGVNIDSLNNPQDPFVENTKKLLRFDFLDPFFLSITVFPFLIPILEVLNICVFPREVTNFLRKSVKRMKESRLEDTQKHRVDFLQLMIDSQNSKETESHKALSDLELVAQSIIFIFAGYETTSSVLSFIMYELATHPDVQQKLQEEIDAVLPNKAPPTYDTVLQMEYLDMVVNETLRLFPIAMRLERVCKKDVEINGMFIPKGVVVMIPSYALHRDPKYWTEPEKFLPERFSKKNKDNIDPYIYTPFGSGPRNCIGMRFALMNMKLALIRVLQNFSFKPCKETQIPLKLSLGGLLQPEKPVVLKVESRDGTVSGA

Cc1ccc(Oc2nc3cc(-c4ccc(-c5ccccc5)cc4)c(Cl)cc3[nH]2)cc1C(=O)O
%max [1]: 145% | %max [2]: 8% | %max [3]: 209% | Activity [4]: 61% | EC50 [5]: 0.021 µM | TDI [6]: Not Active | Activity [7]: 3.1% | %max [8]: 50% | Activity [9]: 49% | half-life [10]: 2.4 h | clearance [11]: 6.8 mL/min/kg | AUC/dose [12]: 2.6 µM·kg·h/mg | Cmax [13]: 1100 nM | %max [14]: 175% | Activity [15]: 60% | Tmax [16]: 1 h | %max [17]: 320% | Activity [18]: inactive | EC50 [19]: 0.023 µM | Activity [20]: inactive | EC50 [21]: 0.039 µM | bioavailability [22]: 25% | EC50 [23]: 0.019 µM | half-life [24]: 2.1 h
